Measurements from ChEMBL document CHEMBL1212911, “Identification of potent and selective amidobipyridyl inhibitors of protein kinase D” (J Med Chem, 2010).
Calls of active or inactive are those of the source. No cut-off for these calls is given here.

Legend:
[1] = Inhibition of PKC-mediated phosphorylation of Ser744/748
[2] = Drug level in Dahl salt-sensitive rat left ventricle at 5 mg/kg, sc qd; conditions: in vivo, read-out: Drug uptake
Plasma = test: Drug level in Dahl salt-sensitive rat plasma at 5 mg/kg, sc qd; conditions: in vivo
Rattus norvegicus = test: Ex vivo inhibition of PKD in PBMC isolated from Dahl salt-sensitive sc dosed rat assessed as inhibition of PMA-induced HDAC phosphorylation
[3] = target: T1, Protein kinase C epsilon type (Homo sapiens) (UniProt Q02156); test: Inhibition of PKCepsilon; conditions: concentration not given here
T1 sequence (whole entry): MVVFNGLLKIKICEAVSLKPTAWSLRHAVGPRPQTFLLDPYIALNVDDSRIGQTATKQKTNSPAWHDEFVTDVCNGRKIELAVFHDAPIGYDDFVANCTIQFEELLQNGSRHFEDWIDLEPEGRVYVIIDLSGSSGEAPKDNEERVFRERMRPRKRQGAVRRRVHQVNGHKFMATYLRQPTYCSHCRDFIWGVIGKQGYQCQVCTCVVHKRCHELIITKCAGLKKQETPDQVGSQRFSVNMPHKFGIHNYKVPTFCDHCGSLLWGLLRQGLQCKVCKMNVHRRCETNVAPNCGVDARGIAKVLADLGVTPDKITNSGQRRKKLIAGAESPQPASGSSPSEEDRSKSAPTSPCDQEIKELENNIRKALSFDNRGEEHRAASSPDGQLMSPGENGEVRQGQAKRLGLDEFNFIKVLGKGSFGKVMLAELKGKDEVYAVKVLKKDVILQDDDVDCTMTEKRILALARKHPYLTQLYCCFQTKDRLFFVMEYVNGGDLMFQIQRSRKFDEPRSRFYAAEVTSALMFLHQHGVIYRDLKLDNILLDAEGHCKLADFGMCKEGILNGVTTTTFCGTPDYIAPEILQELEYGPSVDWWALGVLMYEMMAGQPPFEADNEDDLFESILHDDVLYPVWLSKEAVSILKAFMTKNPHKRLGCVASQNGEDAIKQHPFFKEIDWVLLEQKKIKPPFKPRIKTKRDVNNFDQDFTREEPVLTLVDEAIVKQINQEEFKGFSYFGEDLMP

[4] = target: Calcium/calmodulin-dependent protein kinase type II subunit beta (Homo sapiens) (UniProt Q13554); test: Inhibition of human CaMK2beta; conditions: concentration not given here
Sequence of Calcium/calmodulin-dependent protein kinase type II subunit beta (Homo sapiens) (Q13554 whole entry): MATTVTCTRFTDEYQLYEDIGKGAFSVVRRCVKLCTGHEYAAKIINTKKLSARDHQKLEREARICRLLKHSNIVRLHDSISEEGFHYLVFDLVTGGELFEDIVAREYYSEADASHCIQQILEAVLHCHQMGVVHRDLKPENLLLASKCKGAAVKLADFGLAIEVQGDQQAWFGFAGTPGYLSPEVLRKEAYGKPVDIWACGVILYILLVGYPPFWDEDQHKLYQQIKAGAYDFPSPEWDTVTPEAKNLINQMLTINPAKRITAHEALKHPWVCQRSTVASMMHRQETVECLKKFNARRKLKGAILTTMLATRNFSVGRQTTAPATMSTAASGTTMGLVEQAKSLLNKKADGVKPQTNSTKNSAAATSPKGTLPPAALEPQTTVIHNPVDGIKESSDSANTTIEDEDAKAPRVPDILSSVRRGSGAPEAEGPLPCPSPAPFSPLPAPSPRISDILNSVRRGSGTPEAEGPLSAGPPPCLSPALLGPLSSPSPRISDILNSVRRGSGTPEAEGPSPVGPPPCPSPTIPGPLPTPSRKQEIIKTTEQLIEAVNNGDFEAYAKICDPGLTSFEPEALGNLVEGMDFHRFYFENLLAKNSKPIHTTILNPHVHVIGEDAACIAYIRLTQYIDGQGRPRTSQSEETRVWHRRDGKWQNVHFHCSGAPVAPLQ
In short: (§1)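 Selectivity screen run externally (Invitrogen SelectScreen). Percent inhibition measured at 1 μM compound, mean of 2 measurements.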

[5] = Half life in rats after 2 mg/kg intravenous dose; assay type: ADME, organism-based; design: dose 2 mg/kg, route intravenous; conditions: Sprague-Dawley, rat, in vivo
In short: (§2)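 Rats dosed iv 2 mg/kg (n = 2) or po 5 mg/kg (n = 3) in 10% NMP, 10% Cremophor, 80% pH 4.63 buffer. PK parameters derived from iv dosing, reported as mean ± SD.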

[6] = target: T2, Calcium/calmodulin-dependent protein kinase type IV (Homo sapiens) (UniProt Q16566); test: Inhibition of human CaMK4; conditions: concentration not given here; in short: as §1
T2 sequence (whole entry): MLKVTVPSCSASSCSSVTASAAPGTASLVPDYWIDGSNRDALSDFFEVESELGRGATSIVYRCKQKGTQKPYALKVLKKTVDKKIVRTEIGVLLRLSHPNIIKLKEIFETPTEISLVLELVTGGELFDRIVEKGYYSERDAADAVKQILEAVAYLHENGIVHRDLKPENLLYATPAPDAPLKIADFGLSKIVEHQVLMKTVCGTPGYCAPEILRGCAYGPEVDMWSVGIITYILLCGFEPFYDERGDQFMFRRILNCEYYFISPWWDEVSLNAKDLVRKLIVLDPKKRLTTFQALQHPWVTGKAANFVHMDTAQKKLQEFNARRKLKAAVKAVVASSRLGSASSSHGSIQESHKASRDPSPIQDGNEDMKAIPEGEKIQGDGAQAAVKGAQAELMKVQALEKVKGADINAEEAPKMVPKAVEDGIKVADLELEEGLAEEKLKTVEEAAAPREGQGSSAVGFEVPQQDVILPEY

[7] = Clearance in Sprague-Dawley rat at 2 mg/kg, iv and 5 mg/kg, po; assay type: ADME, organism-based; conditions: in vivo; in short: as §2
[8] = target: Protein kinase C delta type (Homo sapiens) (UniProt Q05655); test: Inhibition of human PKCdelta; conditions: concentration not given here; in short: as §1
Sequence of Protein kinase C delta type (Homo sapiens) (Q05655 whole entry, looked up): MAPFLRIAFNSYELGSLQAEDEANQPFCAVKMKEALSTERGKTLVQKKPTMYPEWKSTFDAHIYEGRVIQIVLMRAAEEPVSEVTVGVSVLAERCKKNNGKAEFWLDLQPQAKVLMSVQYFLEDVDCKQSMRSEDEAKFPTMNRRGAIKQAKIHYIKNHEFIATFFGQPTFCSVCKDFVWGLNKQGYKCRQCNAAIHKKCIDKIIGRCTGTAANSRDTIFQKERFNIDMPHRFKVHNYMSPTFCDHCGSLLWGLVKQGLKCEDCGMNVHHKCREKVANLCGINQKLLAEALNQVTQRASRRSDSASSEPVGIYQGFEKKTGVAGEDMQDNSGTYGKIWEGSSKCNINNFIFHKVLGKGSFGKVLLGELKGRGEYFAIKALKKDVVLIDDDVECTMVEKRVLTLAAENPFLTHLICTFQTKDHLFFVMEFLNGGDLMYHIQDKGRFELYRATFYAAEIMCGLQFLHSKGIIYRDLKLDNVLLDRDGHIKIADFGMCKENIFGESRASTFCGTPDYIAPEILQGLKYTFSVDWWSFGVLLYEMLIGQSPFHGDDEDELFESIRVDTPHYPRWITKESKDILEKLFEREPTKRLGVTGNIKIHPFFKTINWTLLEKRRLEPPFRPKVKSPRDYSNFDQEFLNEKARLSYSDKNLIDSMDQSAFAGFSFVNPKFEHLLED

[9] = Volume of distribution at steady state in Sprague-Dawley rat at 2 mg/kg, iv and 5 mg/kg, po; assay type: ADME, organism-based; conditions: in vivo, read-out: Vdss; in short: as §2
[10] = target: T3, Serine/threonine-protein kinase D1 (Homo sapiens) (UniProt Q15139); test: Inhibition of PKD1 autophosphorylation at 1 uM
T3 sequence (whole entry): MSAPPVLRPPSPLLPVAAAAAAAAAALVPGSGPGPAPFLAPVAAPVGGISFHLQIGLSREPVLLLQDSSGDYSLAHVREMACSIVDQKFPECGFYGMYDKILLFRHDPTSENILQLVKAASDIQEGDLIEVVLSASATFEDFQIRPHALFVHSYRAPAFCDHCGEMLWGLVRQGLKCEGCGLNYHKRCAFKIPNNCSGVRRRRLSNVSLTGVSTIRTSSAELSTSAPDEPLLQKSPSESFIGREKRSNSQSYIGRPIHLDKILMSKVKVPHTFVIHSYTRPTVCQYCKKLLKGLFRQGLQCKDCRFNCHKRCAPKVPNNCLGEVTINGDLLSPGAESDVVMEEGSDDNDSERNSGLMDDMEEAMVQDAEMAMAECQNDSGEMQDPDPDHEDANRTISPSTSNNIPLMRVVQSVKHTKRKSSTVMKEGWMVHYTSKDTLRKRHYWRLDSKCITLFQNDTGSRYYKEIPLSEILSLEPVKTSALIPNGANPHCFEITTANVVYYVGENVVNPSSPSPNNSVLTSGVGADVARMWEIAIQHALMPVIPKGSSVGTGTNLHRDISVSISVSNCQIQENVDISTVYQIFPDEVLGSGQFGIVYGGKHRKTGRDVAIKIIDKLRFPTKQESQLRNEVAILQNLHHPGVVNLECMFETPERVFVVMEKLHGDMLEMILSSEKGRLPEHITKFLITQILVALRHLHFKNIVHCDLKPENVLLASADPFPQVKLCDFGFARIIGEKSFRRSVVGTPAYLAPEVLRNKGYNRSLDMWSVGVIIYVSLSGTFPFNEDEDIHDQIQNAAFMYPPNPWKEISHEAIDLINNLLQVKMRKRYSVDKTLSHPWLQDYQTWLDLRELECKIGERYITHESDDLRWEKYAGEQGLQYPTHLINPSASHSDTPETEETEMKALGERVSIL

[11] = target: Serine/threonine-protein kinase MARK1 (Homo sapiens) (UniProt Q9P0L2); test: Inhibition of human MARK1; conditions: concentration not given here; in short: as §1
Sequence of Serine/threonine-protein kinase MARK1 (Homo sapiens) (Q9P0L2 whole entry, looked up): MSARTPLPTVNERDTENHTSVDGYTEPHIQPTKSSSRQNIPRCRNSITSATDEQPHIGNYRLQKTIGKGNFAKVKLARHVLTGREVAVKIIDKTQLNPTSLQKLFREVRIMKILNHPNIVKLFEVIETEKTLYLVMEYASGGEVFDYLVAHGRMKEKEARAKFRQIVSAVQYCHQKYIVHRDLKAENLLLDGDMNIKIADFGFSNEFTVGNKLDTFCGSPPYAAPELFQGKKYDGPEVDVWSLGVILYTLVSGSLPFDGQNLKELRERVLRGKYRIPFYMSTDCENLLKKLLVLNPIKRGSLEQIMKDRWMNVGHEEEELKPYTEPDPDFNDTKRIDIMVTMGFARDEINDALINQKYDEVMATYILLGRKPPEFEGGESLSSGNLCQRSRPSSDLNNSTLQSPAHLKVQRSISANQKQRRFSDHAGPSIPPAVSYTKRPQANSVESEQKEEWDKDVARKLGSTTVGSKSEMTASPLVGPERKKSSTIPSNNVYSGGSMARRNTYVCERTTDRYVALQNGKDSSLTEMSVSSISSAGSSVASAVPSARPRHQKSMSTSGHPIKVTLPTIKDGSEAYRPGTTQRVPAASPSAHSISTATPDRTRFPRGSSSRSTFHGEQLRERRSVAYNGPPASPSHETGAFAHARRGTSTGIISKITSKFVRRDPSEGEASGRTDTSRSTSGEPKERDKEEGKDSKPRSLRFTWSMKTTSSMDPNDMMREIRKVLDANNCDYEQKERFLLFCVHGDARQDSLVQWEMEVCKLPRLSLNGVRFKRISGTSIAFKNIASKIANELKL

inhibition [1]: inactive
concentration [2]: 12 µM
concentration (Plasma): 0.23 µM
inhibition [3]: -3%
inhibition [4]: 3%
half-life [5]: 3.8 h
inhibition [6]: 1%
clearance [7]: 97 mL/min/kg
inhibition [8]: 22%
Vd [9]: 22 L/kg
inhibition [10]: Active
inhibition [11]: 24%
SMILES: NC(=O)c1cc(-c2ccnc(NC3CCCCC3)c2)nc(N2CCNCC2)c1
Activity (Rattus norvegicus): Active
